Source: ChEMBL document CHEMBL4823277, “Novel chalcone-conjugated, multi-flexible end-group coumarin thiazole hybrids as potential antibacterial repressors against methicillin-resistant Staphylococcus aureus” (Eur J Med Chem, 2021)
≈ marks a conversion by molar mass, not a printed value. Calls of active or inactive are those of the source. The rule behind the calls is not given here.

How the values were obtained:
Staphylococcus aureus [1] = assay: Antibacterial activity against Staphylococcus aureus ATCC 25923 by microbroth dilution method; format: functional
Klebsiella pneumoniae [2] = assay: Antibacterial activity against Klebsiella pneumonia by microbroth dilution method; format: functional
Pseudomonas aeruginosa [3] = assay: Antibacterial activity against Pseudomonas aeruginosa by microbroth dilution method; format: functional
Escherichia coli [4] = assay: Antibacterial activity against Escherichia coli ATCC 25922 by microbroth dilution method; format: functional
Staphylococcus aureus [5] = assay: Antibacterial activity against methicillin-resistant Staphylococcus aureus N315 by microbroth dilution method; format: functional
Outline: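 Minimum inhibitory concentration against MRSA N315 determined by micro broth dilution in microdilution plates.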

Staphylococcus aureus [6] = assay: Antibacterial activity against Staphylococcus aureus ATCC 29213 by microbroth dilution method; format: functional
Acinetobacter baumannii = assay: Antibacterial activity against Acinetobacter baumannii by microbroth dilution method; format: functional
Enterococcus faecalis [7] = assay: Antibacterial activity against Enterococcus faecalis by microbroth dilution method; format: functional
Escherichia coli [8] = assay: Antibacterial activity against Escherichia coli by microbroth dilution method; format: functional
Staphylococcus aureus [9] = assay: Antibacterial activity against Staphylococcus aureus by microbroth dilution method; format: functional
Pseudomonas aeruginosa [10] = assay: Antibacterial activity against Pseudomonas aeruginosa ATCC 27853 by microbroth dilution method; format: functional
Staphylococcus aureus [11] = assay: Bactericidal activity against methicillin-resistant Staphylococcus aureus assessed as decrease in viable cells at 4 times MIC measured after 2 hrs by time kill assay; format: functional
Outline: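 Time-kill kinetics against MRSA at 4 × MIC. Viable cells were counted as CFU/mL over time, including the 2 h point.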

Escherichia coli [12] = assay: Potentiation of norfloxacin-induced antibacterial activity against Escherichia coli assessed as norfloxacin MIC; format: functional
DNA [13] = assay: Binding affinity to methicillin-resistant Staphylococcus aureus DNA assessed as maximum absorption peak at 260 nm by UV-vis spectroscopy; format: nucleic-acid assay
DNA [14] = assay: Binding affinity to methicillin-resistant Staphylococcus aureus DNA assessed as decrease in absorption of compound-DNA complex by UV-vis spectroscopy; format: nucleic-acid assay
Escherichia coli [15] = assay: Additive antibacterial activity against Escherichia coli assessed as fractional inhibitory concentration index in presence of norfloxacin; format: functional
Staphylococcus aureus [16] = assay: Antibacterial activity against methicillin-resistant Staphylococcus aureus up to 50 ug/ml measured after 7 passages by resistance development assay; format: functional, organism-based; details: dose microg/ml <=50
Klebsiella pneumoniae [17] = assay: Additive antibacterial activity against Klebsiella pneumoniae assessed as fractional inhibitory concentration index in presence of norfloxacin; format: functional
Klebsiella pneumoniae [18] = assay: Potentiation of norfloxacin-induced antibacterial activity against Klebsiella pneumoniae assessed as norfloxacin MIC; format: functional
RAW264.7 = assay: Cytotoxicity against mouse RAW264.7 cells assessed as effect on cell viability up to 500 ug/ml by MTT assay; format: cell-based; details: dose <=500 µg/ml
Outline: (§1)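 MTT viability assay on human hepatocyte LO2 cells and RAW 264.7 cells. The test hybrid was applied over a rising concentration series up to 500. The read-out was the percentage of living cells.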

DNA [19] = assay: Binding affinity to methicillin-resistant Staphylococcus aureus DNA assessed as compound-DNA interaction causing DNA replication blockage by neutral red uptake assay; format: nucleic-acid assay
Staphylococcus aureus [20] = assay: Synergistic antibacterial activity against methicillin resistant Staphylococcus aureus N315 assessed as fractional inhibitory concentration index in presence of norfloxacin; format: functional
Enterococcus faecalis [21] = assay: Indifferent antibacterial activity against Enterococcus faecalis assessed as fractional inhibitory concentration index in presence of norfloxacin; format: functional
Enterococcus faecalis [22] = assay: Potentiation of norfloxacin-induced antibacterial activity against Enterococcus faecalis assessed as norfloxacin MIC; format: functional
Cell membrane = assay: Induction of membrane permeabilization in methicillin resistant Staphylococcus aureus at 12 times MIC measured after 60 mins by propidium iodide staining based fluorescence assay
Outline: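 PI–DNA fluorescence intensity was followed over time up to and beyond 60 min, compared with an untreated control.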

L02 = assay: Cytotoxicity against human L02 cells assessed as effect on cell viability up to 500 ug/ml by MTT assay; format: cell-based; details: dose <=500 µg/ml; outline: as §1

SMILES	MIC (Staphylococcus aureus [1])	MIC (Klebsiella pneumoniae [2])	MIC (Pseudomonas aeruginosa [3])	MIC (Escherichia coli [4])	MIC (Staphylococcus aureus [5])	MIC (Staphylococcus aureus [6])	MIC (Acinetobacter baumannii)	MIC (Enterococcus faecalis [7])	MIC (Escherichia coli [8])	MIC (Staphylococcus aureus [9])	MIC (Pseudomonas aeruginosa [10])	also measured
O=C(/C(=C/c1ccc([N+](=O)[O-])cc1)Oc1ccc2c(CN(CCO)CCO)cc(=O)oc2c1)c1nccs1	60 µM (≈ 32.3 µg/mL)	238 µM (≈ 128 µg/mL)	476 µM (≈ 256 µg/mL)	119 µM (≈ 64 µg/mL)	7 µM (≈ 3.76 µg/mL)	119 µM (≈ 64 µg/mL)	238 µM (≈ 128 µg/mL)	119 µM (≈ 64 µg/mL)	119 µM (≈ 64 µg/mL)	119 µM (≈ 64 µg/mL)	238 µM (≈ 128 µg/mL)	
Cc1ccc(/C=C(\Oc2ccc3c(CN(CCO)CCO)cc(=O)oc3c2)C(=O)c2nccs2)cc1	63 µM (≈ 31.9 µg/mL)	63 µM (≈ 31.9 µg/mL)	253 µM (≈ 128 µg/mL)	126 µM (≈ 63.8 µg/mL)	63 µM (≈ 31.9 µg/mL)	126 µM (≈ 63.8 µg/mL)	253 µM (≈ 128 µg/mL)	63 µM (≈ 31.9 µg/mL)	16 µM (≈ 8.11 µg/mL)	126 µM (≈ 63.8 µg/mL)	505 µM (≈ 256 µg/mL)	
CCn1cc(/C=C(\Oc2ccc3c(CN(CCO)CCO)cc(=O)oc3c2)C(=O)c2nccs2)c2ccccc21	7 µM (≈ 3.92 µg/mL)	229 µM (≈ 128 µg/mL)	114 µM (≈ 63.8 µg/mL)	229 µM (≈ 128 µg/mL)	114 µM (≈ 63.8 µg/mL)	57 µM (≈ 31.9 µg/mL)	57 µM (≈ 31.9 µg/mL)	14 µM (≈ 7.84 µg/mL)	229 µM (≈ 128 µg/mL)	29 µM (≈ 16.2 µg/mL)	57 µM (≈ 31.9 µg/mL)	
O=C(/C(=C/c1ccccc1)Oc1ccc2c(CN(CCO)CCO)cc(=O)oc2c1)c1nccs1	1040 µM (≈ 512 µg/mL)	1040 µM (≈ 512 µg/mL)	520 µM (≈ 256 µg/mL)	260 µM (≈ 128 µg/mL)	130 µM (≈ 64 µg/mL)	1040 µM (≈ 512 µg/mL)	1040 µM (≈ 512 µg/mL)	130 µM (≈ 64 µg/mL)	1040 µM (≈ 512 µg/mL)	260 µM (≈ 128 µg/mL)	520 µM (≈ 256 µg/mL)	
O=C(/C(=C/c1ccc(Br)cc1)Oc1ccc2c(CN(CCO)CCO)cc(=O)oc2c1)c1nccs1	272 µM (≈ 155 µg/mL)	1090 µM (≈ 621 µg/mL)	272 µM (≈ 155 µg/mL)	543 µM (≈ 310 µg/mL)	136 µM (≈ 77.7 µg/mL)	272 µM (≈ 155 µg/mL)	543 µM (≈ 310 µg/mL)	136 µM (≈ 77.7 µg/mL)	1090 µM (≈ 621 µg/mL)	68 µM (≈ 38.9 µg/mL)	1090 µM (≈ 621 µg/mL)	
COc1ccc(/C=C(\Oc2ccc3c(CN(CCO)CCO)cc(=O)oc3c2)C(=O)c2nccs2)cc1	122 µM (≈ 63.8 µg/mL)	61 µM (≈ 31.9 µg/mL)	122 µM (≈ 63.8 µg/mL)	244 µM (≈ 128 µg/mL)	4 µM (≈ 2.09 µg/mL)	122 µM (≈ 63.8 µg/mL)	244 µM (≈ 128 µg/mL)	61 µM (≈ 31.9 µg/mL)	15 µM (≈ 7.84 µg/mL)	61 µM (≈ 31.9 µg/mL)	244 µM (≈ 128 µg/mL)	Activity (Staphylococcus aureus [11]): <10 CFU/ml; MIC (Escherichia coli [12]): 0.234 10^-3mM; Activity (DNA [13]): Active; Activity (DNA [14]): Active; fractional inhibitory concentration index (FICI) (Escherichia coli [15]): 0.51; Activity (Staphylococcus aureus [16]): Active; fractional inhibitory concentration index (FICI) (Klebsiella pneumoniae [17]): 0.58; MIC (Klebsiella pneumoniae [18]): 0.953 10^-3mM; Activity (RAW264.7): Non-Toxic; Activity (DNA [19]): Active; fractional inhibitory concentration index (FICI) (Staphylococcus aureus [20]): 0.45; fractional inhibitory concentration index (FICI) (Enterococcus faecalis [21]): 1.34; MIC (Enterococcus faecalis [22]): 1.906 10^-3mM; Activity (Cell membrane): Active; Activity (L02): Non-Toxic
O=C(/C(=C/c1ccc(F)cc1)Oc1ccc2c(CN(CCO)CCO)cc(=O)oc2c1)c1nccs1	251 µM (≈ 128 µg/mL)	251 µM (≈ 128 µg/mL)	1000 µM (≈ 512 µg/mL)	251 µM (≈ 128 µg/mL)	125 µM (≈ 63.8 µg/mL)	251 µM (≈ 128 µg/mL)	251 µM (≈ 128 µg/mL)	125 µM (≈ 63.8 µg/mL)	1000 µM (≈ 512 µg/mL)	125 µM (≈ 63.8 µg/mL)	251 µM (≈ 128 µg/mL)	
